Assay outcomes (PubChem BioAssay)
UCH37 DUB inh – blocks the human deubiquitinase UCH37; inhibition, % (concentration not given with the values); AID 588478; purified proteasome/UCH37, Ub-AMC cleavage fluorescence; 330,000 compounds, 0.33% hits; Q9Y5K5;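 active means mean inhibition over replicate wells above about 20%, limit read from the data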
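Schedule: 30 min plus 25 min, room temperature / Material: human UCH37 within purified proteasomes / Technique: AMC fluorescence intensity at 355/460 nm / Buffer or medium: pH 7.4 Tris-HCl (50 mM) with ovalbumin, ATP-MgCl2, DTT / Controls: wells without proteasome as full block, compound-free enzyme plus substrate as uninhibited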
PP5 inh – PP5 (human) phosphatase inhibition | purified PP5c, OMFP substrate fluorescence | 320,000 compounds, 0.18% hits | inhibition, % at 6.7 µM;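 active means inhibition above the campaign's mean inhibition across all tested compounds plus 3 SD, cut at about 9.5% in these data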
CTSL1 counter – blocks F. hepatica cathepsin L1 in PFM18AAP counter-screen; recombinant F. hepatica cathepsin L1, Z-Leu-Arg-MCA fluorescence; 300,000 compounds, 0.49% hits; inhibition, % at 5.96 µM;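 active means inhibition above the mean of all tested compounds plus 3 SD, set per screening campaign, cut at about 17% in these data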
GSTO1 counter – counter-screen for RBBP9 inhibitors: inhibitors of human GSTO1 | 300,000 compounds, 1.1% hits | recombinant GSTO1, activity-based probe fluorescence polarization | P78417 | inhibition, % at 5.96 µM;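 active means inhibition above the campaign mean inhibition plus 3 SD, cut at about 35% in these data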
Apaf-1 inh – inhibitors of human Apaf-1 apoptosome. reconstituted apoptosome caspase-3 activity, DEVD-Rh110 fluorescence. inhibition, % at 20 µM. 330,000 compounds, 0.71% hits. AID 489030; active means inhibition of at least 40% at 20 µM
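System: reconstituted apoptosome with Apaf-1, cytochrome c, caspase-9, procaspase-3, dATP; Signal: Rh110 fluorescence intensity; Schedule: 30 min compound preincubation, 50 min activation, room temperature; Reagent: cytochrome c trigger plus (Z-DEVD)2-Rh110 caspase-3 substrate.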
PAD4 inh – inhibitors of human PAD4. Q9UM07. recombinant PAD4, RCA probe fluorescence polarization. inhibition, % at 6.36 µM. 330,000 compounds, 0.41% hits. AID 485272;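 active means percent inhibition above a cutoff equal to the mean of all tested compounds plus 3 SD, cut at about 15% in these data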
Target sequence (Q9UM07 whole entry, looked up): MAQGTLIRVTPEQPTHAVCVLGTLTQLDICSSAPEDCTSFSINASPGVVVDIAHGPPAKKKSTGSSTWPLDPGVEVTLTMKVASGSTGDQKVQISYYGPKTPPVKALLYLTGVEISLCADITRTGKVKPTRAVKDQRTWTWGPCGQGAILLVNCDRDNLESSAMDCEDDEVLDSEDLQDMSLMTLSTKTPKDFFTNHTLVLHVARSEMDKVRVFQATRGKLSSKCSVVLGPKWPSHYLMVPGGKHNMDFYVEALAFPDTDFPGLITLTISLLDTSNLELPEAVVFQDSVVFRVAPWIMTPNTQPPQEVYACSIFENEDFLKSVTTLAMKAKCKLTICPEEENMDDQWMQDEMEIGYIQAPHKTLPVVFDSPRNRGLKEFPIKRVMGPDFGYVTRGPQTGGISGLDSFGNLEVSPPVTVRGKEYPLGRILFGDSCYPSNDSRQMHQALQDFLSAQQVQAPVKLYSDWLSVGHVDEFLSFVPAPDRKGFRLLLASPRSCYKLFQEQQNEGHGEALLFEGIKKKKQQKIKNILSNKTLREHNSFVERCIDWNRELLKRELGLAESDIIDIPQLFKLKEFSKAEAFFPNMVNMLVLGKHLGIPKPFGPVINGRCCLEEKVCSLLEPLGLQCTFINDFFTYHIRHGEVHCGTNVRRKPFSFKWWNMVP
Apaf-1 inh conf2 – Apaf-1 inhibition, single-dose confirmed | shares compounds with Apaf-1 inh | reconstituted apoptosome, caspase-3 DEVD-Rh110 fluorescence | inhibition, % at 20 µM | 1,800 compounds, 25% hits | AID 504614;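 active means mean inhibition of at least 40% at 20 µM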
Rh110 quench – counter-screen for Apaf-1 inhibitors: fluorescence interference; activation (fluorescence interference), % at 20 µM; 1,800 tested, under 10 active; AID 504615; Rh110 fluorescence interference, quenched caspase reaction; shares compounds with Apaf-1 inh;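 active means signal rise of 40% or more at 20 µM, treated as a fluorescence artifact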
Fluor interf inh – counter-screen for Apaf-1 inhibitors: fluorescence interference, dose response | shares compounds with Apaf-1 inh | fluorescence interference counterscreen, Apaf-1 assay format | IC50, µM | 460 tested, under 10 active | AID 588538; call rule not given here
Hits are given with their value; 0 = inactive; - = not tested or not shown. Compounds with a hit are over-represented: about 2% of the library has one in this group of screens.

SMILES	UCH37 DUB inh	PP5 inh	CTSL1 counter	GSTO1 counter	Apaf-1 inh	PAD4 inh	Apaf-1 inh conf2	Rh110 quench	others
COc1cc(/C=N/N=C(N)N)ccc1OCc1ccc(Cl)cc1	-	0	0	0	40	0	0	0
CCN1CCN(Cc2ccc(NC(=O)c3ccc(C)c(NC(=O)c4csc(-c5ccncc5)n4)c3)cc2C(F)(F)F)CC1	0	0	0	0	59	0	0	0
CCN(CC)CCCNc1ccc(-c2nnc(-c3ccc(OCC(C)C)cc3)o2)cn1	-	0	0	0	41	0	0	0
COc1ccc(-c2oc3ncnc(NCCN4CCOCC4)c3c2-c2ccc(OC)cc2)cc1	0	0	0	0	42	0	0	0
CCC1CCc2sc(C(=O)NCC(c3ccccc3OC)N3CCCC3)cc2C1 (configuration not stated)	0	0	-	-	49	0	0	0
O=C(c1ccccc1)c1ccc(OCC(O)CNC2CCCc3ccccc32)cc1 (configuration not stated)	0	0	0	0	52	0	0	0
CCc1nnc(NC(=O)c2ccc(S(=O)(=O)N3CCCCC3)cc2)s1	0	0	0	0	55	0	0	0
N#C/C(=N\Nc1ccc([N+](=O)[O-])cc1)C(=N)N1CCOCC1	-	0	0	0	0	0	-	-
CN(C)CCN(C(=O)c1ccc2c(c1)CCCC2)c1nc2cc3c(cc2s1)OCCO3	0	0	0	0	44	0	0	0
C#CCOCCOCCOCCNc1nc(N2CCN(C(=O)[C@H](CCCCN)n3cc([C@@H](N)[C@H](C)CC)nn3)CC2)nc(N2CCN(C(=O)[C@H](CCC(=O)O)n3cc([C@@H](N)CCCCN)nn3)CC2)n1	0	-	-	-	47	0	0	0
COc1ccc2nc(C)cc(SCC(=O)NN=Cc3cccc4ccccc34)c2c1	0	-	-	-	-	-	-	-
NC(N)=N/N=C/c1ccc(OCc2ccccc2)c(OCc2ccccc2)c1	-	0	0	0	61	0	42	0	Fluor interf inh=0
COc1ccccc1N1C(=O)c2ccc(C(=O)Nc3ccc(F)cc3)cc2C1=O	0	0	0	0	0	0	-	-
Cc1c(Cl)cccc1N=C(N)N=C(N)N	0	0	0	0	0	0	-	-
COc1ccc2c(c1)CCc1sc(NC(=O)c3ccco3)nc1-2	0	0	0	0	0	0	-	-
Cc1ccnc2c1ccc1cccnc12	0	-	-	-	0	-	-	-
CNc1nc(NN=Cc2ccc([N+](=O)[O-])cc2)nc(Nc2ccccc2)n1	0	-	-	-	-	-	-	-
Cc1ccc(C(=O)N/N=C/c2ccc(-c3ccccc3[N+](=O)[O-])o2)cn1	-	0	0	37	75	0	0	0
O=C(O)CCCNC(=O)CC1S/C(=N/N=Cc2ccccc2O)NC1=O (configuration not stated)	0	-	-	-	-	-	-	-
Cc1cccc(NC(=O)C2Cc3ccccc3OC2=NO)c1 (configuration not stated)	0	-	-	-	-	-	-	-
CCOc1cccc(-c2c(C(=O)NN=Cc3ccc(Br)cc3)nnn2-c2nonc2N)c1	0	-	-	-	-	-	-	-
COc1ccc(C(C)=NNc2ncc(Cl)cc2Cl)c(O)c1	0	-	-	-	-	-	-	-
CC1SC(=NN=Cc2cccc([N+](=O)[O-])c2)N(C(C)(C)C)C1=O (configuration not stated)	0	-	-	-	-	-	-	-
O=C(N/N=C/c1ccc(-c2ccccc2[N+](=O)[O-])o1)[C@H]1C[C@@H]1c1ccccc1	-	0	0	0	68	0	0	0
CCCCOC(=O)CSc1nnc(-c2ccc(Cl)cc2Cl)o1	0	0	0	0	0	0	-	-
SMILES	UCH37 DUB inh	PP5 inh	CTSL1 counter	GSTO1 counter	Apaf-1 inh	PAD4 inh	Apaf-1 inh conf2	Rh110 quench	others
Cc1sccc1C=NNC(=O)c1cccc2ccccc12	0	-	-	-	-	-	-	-
COc1ccc(NS(=O)(=O)c2cccc(C(=O)N3CCCCCCC3)c2)cc1	0	0	-	-	45	0	0	0
Cc1ccc(OCC(=O)NN=Cc2ccco2)c(C)c1	0	-	-	-	-	-	-	-
CN(Cc1c(F)cccc1Cl)C(=O)c1ccc(COc2ccccc2)cc1	0	0	0	0	53	0	0	0
Cc1cc(N(CCO)CCO)ccc1N=Nc1cc(F)ccc1F	0	0	0	0	40	0	0	0
Cc1c(C#N)c(O)n(C)c(=O)c1N=Nc1ccc(S(N)(=O)=O)cc1	0	-	-	-	-	-	-	-
Cc1ccc(CC(=O)N2CCN(S(=O)(=O)c3ccccc3)CC2)cc1C	0	0	0	0	0	0	-	-
C#CCOCCOCCOCCNc1nc(N2CCN(C(=O)[C@H](CCCN=C(N)N)n3cc(C(N)[C@@H](C)CC)nn3)CC2)nc(N2CCN(C(=O)[C@H](CCCCN)n3cc([C@@H](N)[C@H](C)CC)nn3)CC2)n1 (some centres not stated)	0	-	-	-	50	0	0	0
N#C/C(=C\c1ccc([N+](=O)[O-])o1)c1nc2ccccc2[nH]1	0	0	0	0	0	0	-	-
O=C1C(NS(=O)(=O)c2cccs2)=C(N2CCN(Cc3ccccc3)CC2)C(=O)c2ccccc21	0	0	0	0	51	0	0	0
Cc1noc(C)c1CSCC(=O)Nc1nc2ccccc2s1	0	0	0	0	0	0	-	-
O=S(=O)(NN=C/C=C/c1ccccc1)c1ccc(Br)cc1	0	-	-	-	-	-	-	-
NC(=S)NN=Cc1ccc(-c2cccc([N+](=O)[O-])c2)o1	0	-	-	-	-	-	-	-
Cc1cccc(NCC(=O)NN=Cc2ccccn2)c1	0	-	-	-	-	-	-	-
CCCCCC1=CCCC1=NNC(=O)c1ccc2c(c1)OCO2	0	-	-	-	-	-	-	-
Cc1c(C=NNC(=O)c2cc(C(C)(C)C)[nH]n2)c2ccccc2n1C	0	-	-	-	-	-	-	-
COc1cc(CCc2ccccc2)c(C(=O)O)c(O)c1C/C=C(/C)CCC=C(C)C	0	-	-	-	43	0	0	0
OC(CNC1CCCc2ccccc21)COc1ccc2ccccc2c1 (configuration not stated)	0	0	0	0	47	0	0	0
COc1ccc2c(c1)Cc1sc(NC(=O)c3cccnc3)nc1-2	0	0	0	0	89	0	0	0
CCOC(=O)c1c(NC(C)=O)sc(C(C)=NNc2ccc(C(=O)O)cc2)c1C	0	-	-	-	-	-	-	-
CC1(C)Cc2cccc(OCC(=O)N3CCN(c4cccc(C(F)(F)F)c4)CC3)c2O1	0	0	0	0	45	0	45	0	Fluor interf inh=0
NC(=NCCCCCCN=C(N)/N=C(\N)Nc1ccc(Cl)cc1)/N=C(\N)Nc1ccc(Cl)cc1	0	0	0	0	79	0	0	0
Cc1ccc(NC(=O)CN(C)C(=O)c2ccccc2OCc2c(C)noc2C)cc1	0	0	0	0	0	0	-	-
COc1ccc2c(c1)Cc1sc(NC(C)=O)nc1-2	0	0	0	0	73	0	0	0
CCOc1ccc2nc(NC3=NC(c4ccc(OC)cc4)CC(=O)N3)nc(C)c2c1 (configuration not stated)	0	0	0	0	79	0	70	0	Fluor interf inh=0
CCOC(=O)N1CCN(C2=C(NS(=O)(=O)c3ccccc3)C(=O)c3ccccc3C2=O)CC1	0	0	0	0	48	0	0	0
Cc1nc(N=C(N)NC(=O)NC2CCCCC2)nc2ccccc12	0	-	-	-	-	-	-	-
COc1cc(C=NNC(=O)CNC(=O)C2COc3ccccc3O2)ccc1O (configuration not stated)	0	-	-	-	-	-	-	-
